# Experimental data published in ChEMBL document CHEMBL3352298, “Identification of potent orally active factor Xa inhibitors based on conjugation strategy and application of predictable fragment recommender system” (Bioorg Med Chem, 2015).
# Calls of active or inactive are those of the source. The rule behind the calls is not given here.
# Legend:
# Coagulation factor X [1] = biological target: T1, Coagulation factor X (Homo sapiens, UniProt P00742); assay: Inhibition of human factor 10a using S-2222 chromogenic substrate assessed as hydrolysis at 1.36 uM by microplate reader
# How it was run: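 Purified human fXa with chromogenic substrate S-2222 and inhibitor in 0.05 M Tris-HCl pH 8.4 or 0.15 M NaCl; reaction started with enzyme. Hydrolysis read continuously at 405 nm, 37 °C. Percent inhibition at final inhibitor 1.36 µM, single run.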
# Coagulation factor X [2] = biological target: T1, Coagulation factor X; assay: Inhibition of human factor 10a using S-2222 chromogenic substrate assessed as hydrolysis by microplate reader
# Trypsin = Trypsin (Homo sapiens, UniProt P07477+P07478+P35030); assay: Inhibition of human Trypsin using S-2222 chromogenic substrate assessed as hydrolysis by microplate reader
# Plasma [3] = assay: Anticoagulant activity in human plasma assessed as concentration required to double clotting time; assay type: functional
# How it was run: (§1)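 Citrated plasma (human or mouse) spun at 3000 rpm for 10 min and stored at −40 °C. Clotting times read on a coagulometer at 37 °C; PT with thromboplastin, compared with a distilled water control. CT2 (concentration doubling clotting time) taken from each concentration–response curve; three determinations, mean reported.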
# Plasma [4] = assay: Anticoagulant activity in mouse plasma assessed as concentration required to prolong prothombin time; assay type: functional; how it was run: as §1
# Prothrombin = Prothrombin (Homo sapiens, UniProt P00734); assay: Inhibition of human Thrombin using S-2238 chromogenic substrate assessed as hydrolysis by microplate reader
# Mus musculus = assay: Anticoagulant activity in ICR mouse plasma assessed as prolongation of prothombin time at 100 mg/kg, po after 0.5 to 2 hrs relative to untreated control; assay type: functional
# How it was run: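 Male ICR mice (30–37 g) given compound dissolved or suspended in 0.5% methyl cellulose, 100 mg/kg by gastric tube. PT measured by coagulometer at 37 °C with thromboplastin; expressed as fold of vehicle-treated baseline; n = 3.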
# T1 sequence (P00742 41-179 limits assumed): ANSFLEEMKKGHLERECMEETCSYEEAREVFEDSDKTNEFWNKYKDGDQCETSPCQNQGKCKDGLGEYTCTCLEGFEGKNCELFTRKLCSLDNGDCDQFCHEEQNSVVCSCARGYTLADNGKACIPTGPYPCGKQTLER
# T1 sequence (P00742 235-488 limits assumed): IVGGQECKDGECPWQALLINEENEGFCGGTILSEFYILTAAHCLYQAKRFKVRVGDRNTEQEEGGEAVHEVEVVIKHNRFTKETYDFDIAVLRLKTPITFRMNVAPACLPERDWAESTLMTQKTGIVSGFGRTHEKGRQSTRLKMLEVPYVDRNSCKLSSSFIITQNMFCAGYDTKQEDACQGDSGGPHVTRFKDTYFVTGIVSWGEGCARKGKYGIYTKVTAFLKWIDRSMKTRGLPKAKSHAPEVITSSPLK
Structure (SMILES),inhibition (Coagulation factor X [1]),IC50 (Coagulation factor X [2]) [nM],other results
CN1CCCN(c2ccc(C(=O)Nc3ccccc3C(=O)Nc3nc4ccccc4[nH]3)cc2)CC1,inactive,,
Cc1ccc(NC(=O)c2ccccc2NC(=O)c2ccc(N3CCCN(C)CC3)cc2)cc1,94%,,
Cc1cccc(NC(=O)c2ccccc2NC(=O)c2ccc(N3CCCN(C)CC3)cc2)c1,88%,,
CN1CCCN(c2ccc(C(=O)Nc3ccccc3C(=O)Nc3ccc(N(C)C)cc3)cc2)CC1,24%,,
CN1CCCN(c2ccc(C(=O)Nc3c(O[C@@H]4O[C@H](C(=O)O)[C@@H](O)[C@H](O)[C@H]4O)cc(Cl)cc3C(=O)Nc3ccc(Cl)cn3)cc2)CC1,,1.5,IC50 (Trypsin): > 100000 nM; Activity (Plasma [3]): 0.27 µM; Activity (Plasma [4]): 0.28 µM; IC50 (Prothrombin): > 100000 nM
COc1ccc(NC(=O)c2cc(Cl)cc(O)c2NC(=O)c2ccc(N3CCCN(C)CC3)cc2)cc1.Cl,,68,Ratio (Mus musculus): 3.91
CS(=O)(=O)c1ccccc1-c1ccc(NC(=O)c2cc(C(F)(F)F)nn2-c2cccc(CN)c2)c(F)c1.Cl,,,Activity (Plasma [3]): 0.67 µM; Activity (Plasma [4]): 0.7 µM
COc1cccc(NC(=O)c2ccccc2NC(=O)c2ccc(N3CCCN(C)CC3)cc2)c1,40%,,
CN1CCCN(c2ccc(C(=O)Nc3c(O)cc(Cl)cc3C(=O)Nc3ccc(Cl)cn3)cc2)CC1.Cl,,8.7,Ratio (Mus musculus): 7.8
CN1CCCN(c2ccc(C(=O)Nc3ccccc3C(=O)Nc3ccccn3)cc2)CC1,38%,,
CN1CCCN(c2ccc(C(=O)Nc3ccccc3C(=O)Nc3ccc(OC(F)(F)F)cc3)cc2)CC1,32%,,
CN1CCCN(c2ccc(C(=O)Nc3c(O)cccc3C(=O)Nc3ccc(Cl)cc3)cc2)CC1.Cl,,6.9,Ratio (Mus musculus): 2.67
COc1ccc(NC(=O)c2ccc(C)c(O)c2NC(=O)c2ccc(N3CCCN(C)CC3)cc2)cc1.Cl,,61,Ratio (Mus musculus): 0.95
CN1CCCN(c2ccc(C(=O)Nc3ccc(Cl)cc3C(=O)Nc3ccc(Cl)cn3)cc2)CC1.Cl,,3.6,Ratio (Mus musculus): 1.21
Cc1cc(NC(=O)c2ccccc2NC(=O)c2ccc(N3CCCN(C)CC3)cc2)n[nH]1,inactive,,
COc1ccc(NC(=O)c2cccc(O)c2NC(=O)c2ccc(N3CCCN(C)CC3)cc2)nc1.Cl,,220,Ratio (Mus musculus): 2.03
Cc1cc(NC(=O)c2ccccc2NC(=O)c2ccc(N3CCCN(C)CC3)cc2)sn1,inactive,,
COc1ccc(NC(=O)c2cccc(O)c2NC(=O)c2ccc(N3CCCN(C)CC3)cc2)cc1.Cl,,150,Ratio (Mus musculus): 1.97
CN1CCCN(c2ccc(C(=O)Nc3ccccc3C(=O)Nc3ccccc3Cl)cc2)CC1,11%,,

Structure (SMILES),inhibition (Coagulation factor X [1]),IC50 (Coagulation factor X [2]) [nM],other results
CCc1ccc(NC(=O)c2ccccc2NC(=O)c2ccc(N3CCCN(C)CC3)cc2)cc1,15%,,
COc1ccc(NC(=O)c2ccccc2NC(=O)c2ccc(N3CCCN(C)CC3)cc2)cc1OC,inactive,,
CN1CCCN(c2ccc(C(=O)Nc3c(O)cccc3C(=O)Nc3ccc(Cl)cn3)cc2)CC1.Cl,,16,Ratio (Mus musculus): 3.61
CC(C)c1ccc(NC(=O)c2ccccc2NC(=O)c2ccc(N3CCCN(C)CC3)cc2)cc1,23%,,
COc1ccc(NC(=O)c2ccccc2NC(=O)c2ccc(N3CCCN(C)CC3)cc2)cc1.Cl,85%,,Ratio (Mus musculus): 1.02
Cc1ccc(NC(=O)c2cccc(O)c2NC(=O)c2ccc(N3CCCN(C)CC3)cc2)nc1.Cl,,290,Ratio (Mus musculus): 2.13
CN1CCCN(c2ccc(C(=O)Nc3ccccc3C(=O)Nc3ccc(Oc4ccccc4)cc3)cc2)CC1,22%,,
COc1ccc(NC(=O)c2cccc(O[C@@H]3O[C@H](C(=O)O)[C@@H](O)[C@H](O)[C@H]3O)c2NC(=O)c2ccc(N3CCCN(C)CC3)cc2)cc1,,66,
Cc1ccccc1NC(=O)c1ccccc1NC(=O)c1ccc(N2CCCN(C)CC2)cc1,16%,,
COc1ccc(NC(=O)c2ccccc2NC(=O)c2ccc(N3CCCN(C)CC3)cc2)cn1,7%,,
Cc1ccnc(NC(=O)c2ccccc2NC(=O)c2ccc(N3CCCN(C)CC3)cc2)c1,56%,,
COc1ccc(NC(=O)c2ccccc2NC(=O)c2ccc(N3CCCN(C)CC3)cc2)cc1Cl,39%,,
Cc1ccc(NC(=O)c2ccccc2NC(=O)c2ccc(N3CCCN(C)CC3)cc2)nc1,73%,,
CN1CCCN(c2ccc(C(=O)Nc3ccccc3C(=O)Nc3cccc(Cl)c3)cc2)CC1,76%,,
Cc1cccc(NC(=O)c2ccccc2NC(=O)c2ccc(N3CCCN(C)CC3)cc2)n1,9%,,
Cc1ccc(NC(=O)c2cccc(O)c2NC(=O)c2ccc(N3CCCN(C)CC3)cc2)cc1.Cl,,68,Ratio (Mus musculus): 2.11
CN1CCCN(c2ccc(C(=O)Nc3ccccc3C(=O)Nc3ccc(Cl)cc3)cc2)CC1,100%,,
CN1CCCN(c2ccc(C(=O)Nc3ccccc3C(=O)Nc3ccc4ccccc4n3)cc2)CC1,inactive,,
